pIC50: −log10 of the molar value.
Legend:
Type in all cases: functional, cell-based
[1] = system: HepG2; test: Cytotoxicity against human HepG2 cells after 72 hrs by crystal violet staining based microplate reader analysis; details: HepG2, 72 h
Outline: (§1)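 ATCC HepG2 and MDA-MB-231 cells grown in DMEM with 10% FBS and no antibiotics. Medium was changed at 50–60% confluence (24–48 h post-plating), then cells were exposed for 72 h. Fixation used 1% glutaraldehyde in PBS for 15 min, followed by 0.02% aqueous crystal violet for 30 min. After a PBS wash and 70% EtOH solubilization, absorbance was read at 570 nm (ref 405 nm). IC50 derived; Taxol was the positive control.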

[2] = system: MDA-MB-231; test: Cytotoxicity against human MDA-MB-231 cells after 72 hrs by crystal violet staining based microplate reader analysis; details: MDA-MB-231, 72 h; outline: as §1
[3] = system: A549; test: Cytotoxicity against human A549 cells after 72 hrs by crystal violet staining based microplate reader analysis; details: A549, 72 h
Outline: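 At 50–60% confluence (24–48 h after plating), medium was refreshed before a 72 h treatment. Cells were fixed in 1% glutaraldehyde/PBS for 15 min and stained with 0.02% crystal violet for 30 min. After a PBS wash, dye was solubilized in 70% EtOH and read at A570 (ref 405 nm). IC50 reported; Taxol was the positive control.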

COc1cc(/C=C/C(=O)/C=C(O)/C=C/c2ccc(O[C@H]3C=C(C)[C@@H](O)C[C@@H]3[C@@H](C)CC(=O)C=C(C)C)c(OC)c2)ccc1O [BISABOLOCURCUMIN ETHER]
pIC50 [1]: 4.81 | pIC50 [2]: 4.97 | pIC50 [3]: 4.79

O=C(/C=C/c1ccc(O)cc1)CC(=O)/C=C/c1ccc(O)cc1 [BISDEMETHOXYCURCUMIN]
pIC50 [1]: 4.20 | pIC50 [2]: 4.41 | pIC50 [3]: 4.42

COc1cc(/C=C/C(=O)CC(=O)/C=C/c2ccc(O)c(OC)c2)ccc1O [CURCUMIN]
pIC50 [1]: 4.50 | pIC50 [2]: 4.42 | pIC50 [3]: 4.31

COc1cc(/C=C/C(O)=C/C(=O)/C=C/c2ccc(O)cc2)ccc1O[C@H]1C=C(C)[C@@H](O)C[C@@H]1[C@@H](C)CC(=O)C=C(C)C [DEMETHOXYBISABOLOCURCUMIN ETHER]
pIC50 [1]: 4.89 | pIC50 [2]: 4.99 | pIC50 [3]: 4.78

COc1cc(/C=C/C(O)=C/C(=O)/C=C/c2ccc(O)cc2)ccc1O [DEMETHOXYCURCUMIN]
pIC50 [1]: 4.24 | pIC50 [2]: 4.35 | pIC50 [3]: 4.42

CC(C)=CC(=O)C[C@H](C)[C@H]1C[C@H](O)C(C)=C[C@@H]1Oc1ccc(/C=C/C(O)=C/C(=O)/C=C/c2ccc(O)cc2)cc1 [DIDEMETHOXYBISABOLOCURCUMIN ETHER]
pIC50 [1]: 4.64 | pIC50 [2]: 4.51 | pIC50 [3]: 4.56

CC(=O)O[C@H]1C(=O)[C@@]2(C)[C@H]([C@H](OC(=O)c3ccccc3)[C@]3(O)C[C@H](OC(=O)[C@H](O)[C@@H](NC(=O)c4ccccc4)c4ccccc4)C(C)=C1C3(C)C)[C@]1(OC(C)=O)CO[C@@H]1C[C@@H]2O [PACLITAXEL]
pIC50 [1]: 7.27 | pIC50 [2]: 7.28 | pIC50 [3]: 7.25

COc1cc(/C=C/C(=O)/C=C(O)/C=C/c2ccc(O[C@H]3C=C(C)[C@@H](O)C[C@@H]3[C@@H](C)CCC=C(C)C)c(OC)c2)ccc1O [TERPECURCUMIN A]
pIC50 [1]: 4.60 | pIC50 [2]: 4.56 | pIC50 [3]: 4.51

COc1cc(/C=C/C(=O)/C=C(O)/C=C/c2ccc(O[C@H]3C[C@H]([C@@H](C)CCC=C(C)C)[C@@H](O)C=C3C)c(OC)c2)ccc1O [TERPECURCUMIN B]
pIC50 [1]: 4.19 | pIC50 [2]: 4.13 | pIC50 [3]: 4.21

COc1cc(/C=C/C(=O)/C=C(O)/C=C/c2ccc(O[C@H]3C[C@H]([C@@H](C)CCC=C(C)C)C=C[C@@]3(C)O)c(OC)c2)ccc1O [TERPECURCUMIN C]
pIC50 [1]: 4.53 | pIC50 [2]: 4.61 | pIC50 [3]: 4.46

COc1cc(/C=C/C(=O)/C=C(O)/C=C/c2ccc(O[C@H]3C[C@H]([C@@H](C)CC(=O)C=C(C)C)C=C[C@@]3(C)O)c(OC)c2)ccc1O [TERPECURCUMIN D]
pIC50 [1]: 4.74 | pIC50 [2]: 4.80 | pIC50 [3]: 4.84

COc1cc(/C=C/C(=O)/C=C(O)/C=C/c2ccc(O[C@]3(C)C=C[C@@H]([C@@H](C)CCC=C(C)C)C[C@@H]3O)c(OC)c2)ccc1O [TERPECURCUMIN E]
pIC50 [1]: 4.44 | pIC50 [2]: 4.08 | pIC50 [3]: 4.38

COc1cc(/C=C/C(=O)/C=C(O)/C=C/c2ccc(O[C@]3(C)C=C[C@@H]([C@@H](C)CC(=O)C=C(C)C)C[C@@H]3O)c(OC)c2)ccc1O [TERPECURCUMIN F]
pIC50 [1]: 4.80 | pIC50 [2]: 4.71 | pIC50 [3]: 4.82

COc1cc(/C=C/C(=O)/C=C(O)/C=C/c2ccc(O[C@]3(C)C=C[C@@H]([C@@H](C)CC(=O)C=C(C)C)C[C@@H]3O)cc2)ccc1O [TERPECURCUMIN G]
pIC50 [1]: 4.77 | pIC50 [2]: 4.80 | pIC50 [3]: 4.84

COc1cc(/C=C/C(=O)/C=C(O)/C=C/c2cc(OC)c(O)c([C@H]3C=C(C)[C@@H](O)C[C@@H]3[C@@H](C)CCC=C(C)C)c2)ccc1O [TERPECURCUMIN H]
pIC50 [1]: 4.26 | pIC50 [2]: 4.36 | pIC50 [3]: 4.07

COc1cc(/C=C/C(=O)/C=C(O)/C=C/c2cc(OC)c(O)c([C@H]3C=C(C)CC[C@@H]3[C@@H](C)CC(=O)C=C(C)C)c2)ccc1O [TERPECURCUMIN I]
pIC50 [1]: 4.30 | pIC50 [2]: 4.16 | pIC50 [3]: 4.39
